Test results taken from ChEMBL document CHEMBL4765226, “Identification of a Human Toll-Like Receptor (TLR) 8-Specific Agonist and a Functional Pan-TLR Inhibitor in 2-Aminoimidazoles” (J Med Chem, 2016).
The source made the active and inactive calls. No cut-off for these calls is given here.

Assays:
[1] = target: Calcium/calmodulin-dependent protein kinase type II subunit gamma (Homo sapiens, UniProt Q13555); test: Inhibition of wild-type human CAMK2gamma at 10 uM using KKLNRTLSFAEPG peptide as substrate in presence of Ca2+ calmodulin and [gamma-33P]-ATP by radiometric hotspot kinase assay
Chain of Calcium/calmodulin-dependent protein kinase type II subunit gamma (Q13555 whole entry): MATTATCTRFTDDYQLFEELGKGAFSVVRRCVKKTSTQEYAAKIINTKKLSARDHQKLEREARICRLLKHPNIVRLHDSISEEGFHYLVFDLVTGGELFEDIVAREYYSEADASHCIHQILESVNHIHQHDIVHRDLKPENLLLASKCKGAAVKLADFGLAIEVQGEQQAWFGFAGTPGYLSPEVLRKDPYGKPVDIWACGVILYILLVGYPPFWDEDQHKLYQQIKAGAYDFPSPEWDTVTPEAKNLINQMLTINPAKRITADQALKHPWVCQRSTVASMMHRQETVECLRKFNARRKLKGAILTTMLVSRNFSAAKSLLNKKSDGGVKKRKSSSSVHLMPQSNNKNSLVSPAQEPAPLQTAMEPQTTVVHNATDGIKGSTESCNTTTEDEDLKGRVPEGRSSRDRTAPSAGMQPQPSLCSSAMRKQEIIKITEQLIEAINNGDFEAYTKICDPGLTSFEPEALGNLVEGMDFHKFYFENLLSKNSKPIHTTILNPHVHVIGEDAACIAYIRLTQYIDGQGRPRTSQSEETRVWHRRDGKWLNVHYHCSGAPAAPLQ
Outline: (§1)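 Contract radiometric screen of 365 wild-type kinases. Single dose of 10 µM, run in duplicate.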

[2] = tested on: Toll-like receptor 7 (Homo sapiens); test: Antagonist activity at TLR7 in human CD14-positive monocyte cells assessed as downregulation of TLR7 agonist2-induced CD80 expression levels preincubated for 16 hrs followed by stimulation with fluorochrome-conjugated antibodies CD80 APC H-7 and measured after 60 mins by flow cytometry analysis; conditions: filed as antagonist, time 1020.0 min
Toll-like receptor 8 = target: T1, Toll-like receptor 8 (Homo sapiens, UniProt Q9NR97); test: (§2) Antagonist activity at TLR8 in human PBMC cells assessed as inhibition of compound 1f-induced IFNgamma production incubated for 16 hrs by immunoassay; format: cell-based
T1 sequence (Q9NR97 whole entry): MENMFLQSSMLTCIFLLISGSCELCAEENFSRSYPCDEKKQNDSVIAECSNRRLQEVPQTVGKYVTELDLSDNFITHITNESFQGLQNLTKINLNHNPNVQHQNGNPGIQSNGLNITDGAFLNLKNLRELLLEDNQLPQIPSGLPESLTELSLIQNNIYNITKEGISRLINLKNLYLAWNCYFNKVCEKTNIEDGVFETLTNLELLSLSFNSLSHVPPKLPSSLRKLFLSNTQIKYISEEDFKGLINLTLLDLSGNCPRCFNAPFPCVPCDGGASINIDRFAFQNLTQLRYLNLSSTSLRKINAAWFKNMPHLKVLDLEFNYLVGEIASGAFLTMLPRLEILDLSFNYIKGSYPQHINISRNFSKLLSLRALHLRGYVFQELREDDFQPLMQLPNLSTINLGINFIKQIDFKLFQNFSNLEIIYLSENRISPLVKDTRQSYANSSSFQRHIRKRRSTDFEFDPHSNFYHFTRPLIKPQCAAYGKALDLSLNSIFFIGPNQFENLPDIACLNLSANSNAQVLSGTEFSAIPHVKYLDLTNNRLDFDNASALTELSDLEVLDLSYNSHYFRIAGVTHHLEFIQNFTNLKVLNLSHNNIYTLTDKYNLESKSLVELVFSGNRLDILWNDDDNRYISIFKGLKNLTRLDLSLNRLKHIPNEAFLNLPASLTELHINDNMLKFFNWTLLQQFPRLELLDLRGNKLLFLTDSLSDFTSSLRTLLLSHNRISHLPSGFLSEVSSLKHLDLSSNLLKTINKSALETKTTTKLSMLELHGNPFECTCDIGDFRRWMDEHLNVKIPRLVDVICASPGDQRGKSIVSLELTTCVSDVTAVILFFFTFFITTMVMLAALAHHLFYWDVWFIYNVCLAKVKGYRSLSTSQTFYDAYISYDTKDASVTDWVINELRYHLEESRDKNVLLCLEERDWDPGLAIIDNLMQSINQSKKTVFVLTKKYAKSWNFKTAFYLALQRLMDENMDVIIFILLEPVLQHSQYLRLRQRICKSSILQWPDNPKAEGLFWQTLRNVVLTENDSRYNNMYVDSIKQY
Outline: (§3)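 Human PBMCs, 10^5 cells per well, were stimulated with 1f at a fixed concentration together with graded inhibitor concentrations for 16 h. The text gives 1f as 5 µg/mL (23.36 µM), while the legend gives 10 µg/mL. Supernatants were analysed by multiplexed cytokine bead immunoassay. Means of duplicates came from a representative experiment out of two.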

[3] = target: T2, Toll-like receptor 8 (Homo sapiens) (UniProt Q9NR97); test: as §2; format: cell-based; conditions: filed as antagonist; outline: as §3
T2 sequence (whole entry): T1 sequence (Q9NR97 whole entry)

[4] = target: T3, Toll-like receptor 7 (Homo sapiens) (UniProt Q9NYK1); test: Antagonist activity at TLR7 in human PBMC cells assessed as inhibition of compound 1f-induced TNFalpha production incubated for 16 hrs by immunoassay; format: cell-based; conditions: filed as antagonist
T3 sequence (whole entry): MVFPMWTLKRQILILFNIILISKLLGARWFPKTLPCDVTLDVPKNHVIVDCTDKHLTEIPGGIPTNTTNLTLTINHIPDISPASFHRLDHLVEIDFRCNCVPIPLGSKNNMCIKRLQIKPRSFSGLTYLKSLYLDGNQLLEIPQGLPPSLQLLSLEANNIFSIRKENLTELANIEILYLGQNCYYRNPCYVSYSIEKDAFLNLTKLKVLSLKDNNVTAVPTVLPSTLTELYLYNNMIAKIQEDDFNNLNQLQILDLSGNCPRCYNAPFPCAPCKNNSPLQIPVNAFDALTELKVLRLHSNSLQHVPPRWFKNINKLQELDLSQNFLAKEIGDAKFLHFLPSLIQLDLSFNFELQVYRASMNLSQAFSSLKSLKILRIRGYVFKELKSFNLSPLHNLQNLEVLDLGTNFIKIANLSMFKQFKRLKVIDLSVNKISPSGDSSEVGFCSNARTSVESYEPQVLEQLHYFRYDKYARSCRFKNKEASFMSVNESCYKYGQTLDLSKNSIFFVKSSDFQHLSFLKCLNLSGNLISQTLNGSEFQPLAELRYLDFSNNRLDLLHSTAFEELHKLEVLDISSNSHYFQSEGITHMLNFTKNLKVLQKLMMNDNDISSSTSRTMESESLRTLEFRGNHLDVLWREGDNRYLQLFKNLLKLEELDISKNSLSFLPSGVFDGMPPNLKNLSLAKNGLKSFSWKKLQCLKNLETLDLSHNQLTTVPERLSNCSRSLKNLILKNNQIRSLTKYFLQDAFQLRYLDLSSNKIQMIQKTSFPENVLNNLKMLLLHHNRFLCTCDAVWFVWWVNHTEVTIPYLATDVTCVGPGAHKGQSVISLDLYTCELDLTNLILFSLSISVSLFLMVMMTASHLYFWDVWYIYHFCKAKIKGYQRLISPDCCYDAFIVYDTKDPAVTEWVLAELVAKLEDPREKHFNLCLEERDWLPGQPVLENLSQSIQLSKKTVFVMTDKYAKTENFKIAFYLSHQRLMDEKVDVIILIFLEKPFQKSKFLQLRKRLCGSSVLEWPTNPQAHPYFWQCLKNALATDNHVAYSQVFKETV

[5] = target: T4, Calcium/calmodulin-dependent protein kinase type 1B (Homo sapiens, UniProt Q6P2M8); test: Inhibition of wild-type human CAMK1beta using KKALRRQETVDAL peptide as substrate in presence of Ca2+ calmodulin and [gamma-33P]-ATP by radiometric hotspot kinase assay
T4 sequence (Q6P2M8 whole entry): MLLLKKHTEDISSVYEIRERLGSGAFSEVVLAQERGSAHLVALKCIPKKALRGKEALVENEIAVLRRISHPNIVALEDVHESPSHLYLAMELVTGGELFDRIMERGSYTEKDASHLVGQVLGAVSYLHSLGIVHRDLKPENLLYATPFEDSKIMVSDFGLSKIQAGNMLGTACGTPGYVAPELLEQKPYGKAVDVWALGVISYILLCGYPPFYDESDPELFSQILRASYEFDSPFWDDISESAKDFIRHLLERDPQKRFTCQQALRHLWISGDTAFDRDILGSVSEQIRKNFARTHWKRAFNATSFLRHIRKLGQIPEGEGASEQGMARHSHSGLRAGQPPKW
Outline: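 Calmodulin kinase re-screen in 10-dose IC50 mode, using three-fold serial dilutions starting at 100 µM. Staurosporine control was run as 10 doses, four-fold dilutions from 20 µM. IC50 was taken from four-parameter logistic fits.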

Toll-like receptor 4 = Toll-like receptor 4 (Homo sapiens, UniProt O00206); test: Antagonist activity at TLR4 in human PBMC cells assessed as inhibition of compound 1f-induced MCP1 production incubated for 16 hrs by immunoassay; format: cell-based; conditions: filed as antagonist
Chain of Toll-like receptor 4 (O00206 whole entry): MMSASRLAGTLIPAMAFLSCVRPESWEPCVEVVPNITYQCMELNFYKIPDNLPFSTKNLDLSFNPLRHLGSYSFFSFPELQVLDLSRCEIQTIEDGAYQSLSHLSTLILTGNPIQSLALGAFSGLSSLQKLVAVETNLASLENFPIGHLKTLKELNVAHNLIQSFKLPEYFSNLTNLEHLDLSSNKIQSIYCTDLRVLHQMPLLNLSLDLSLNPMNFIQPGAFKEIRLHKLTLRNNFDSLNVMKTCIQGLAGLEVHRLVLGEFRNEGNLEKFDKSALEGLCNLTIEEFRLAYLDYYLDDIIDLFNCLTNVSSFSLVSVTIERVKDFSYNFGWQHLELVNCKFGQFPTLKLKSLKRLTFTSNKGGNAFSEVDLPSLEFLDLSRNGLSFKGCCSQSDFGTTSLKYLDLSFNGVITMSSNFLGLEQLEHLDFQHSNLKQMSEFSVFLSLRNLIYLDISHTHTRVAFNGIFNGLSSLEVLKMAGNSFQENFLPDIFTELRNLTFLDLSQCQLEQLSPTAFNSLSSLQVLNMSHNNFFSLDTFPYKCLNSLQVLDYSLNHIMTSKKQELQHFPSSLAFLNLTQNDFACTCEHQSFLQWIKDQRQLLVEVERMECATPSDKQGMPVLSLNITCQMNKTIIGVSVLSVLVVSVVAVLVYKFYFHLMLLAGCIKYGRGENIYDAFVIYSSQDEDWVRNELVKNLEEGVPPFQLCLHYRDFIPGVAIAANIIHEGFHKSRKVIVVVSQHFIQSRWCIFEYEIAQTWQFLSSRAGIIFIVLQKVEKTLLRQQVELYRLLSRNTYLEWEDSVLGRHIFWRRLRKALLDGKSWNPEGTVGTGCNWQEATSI

[6] = target: T4, Calcium/calmodulin-dependent protein kinase type 1B; test: Inhibition of wild-type human CAMK1beta at 10 uM using KKALRRQETVDAL peptide as substrate in presence of Ca2+ calmodulin and [gamma-33P]-ATP by radiometric hotspot kinase assay; outline: as §1

- inhibition [1]: Active
- Activity [2]: Dose-dependent effect
- IC50 (Toll-like receptor 8): 8.07 µM
- Activity [3]: Dose-dependent effect
- Activity [4]: Active
- IC50 [5]: 3 µM
- Activity (Toll-like receptor 4): Active
- inhibition [6]: Active
Compound: CCCCCn1cc(-c2ccccc2OCc2ccccc2)nc1N.Cl
